# Source: ChEMBL document CHEMBL1157638, “Fluorescent epigenetic small molecule induces expression of the tumor suppressor ras-association domain family 1A and inhibits human prostate xenograft” (J Med Chem, 2010)
# Active and inactive are the calls of the source. The calls are words filed in the database; no cut-off is given here.
# Experiments:
# MDA-MB-231 = assay: Growth inhibition of human MDA-MB-231 cells assessed as cell growth at 10 nM relative to untreated control; type: functional; conditions: read-out: Activity
# HL-60(TB) = assay: Growth inhibition of human HL-60(TB) cells assessed as cell growth at 100 nM relative to untreated control; type: functional; conditions: read-out: Activity
# [1] = Growth inhibition of human […] cells assessed as cell growth at 100 nM relative to untreated control; type: functional; conditions: read-out: Activity
# HOP-92 = assay: Growth inhibition of human HOP92 cells assessed as cell growth at 100 nM relative to untreated control; type: functional; conditions: read-out: Activity
# Summary of the method: (§1)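 Run externally at the National Cancer Institute as a 59-cell-line panel screen, with concentrations up to 100 μM. Growth was scored relative to control, where negative growth or total cell kill was possible. Data are in the Supporting Information.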
# NCI-H226 = assay: Growth inhibition of human NCI-H226 cells assessed as cell growth at 100 nM relative to untreated control; type: functional; conditions: read-out: Activity
# U-251 = assay: Growth inhibition of human U251 cells assessed as cell growth at 100 nM relative to untreated control; type: functional; conditions: read-out: Activity
# LOX IMVI [2] = assay: Growth inhibition of human LOXIMVI cells assessed as cell growth at 100 nM relative to untreated control; type: functional; conditions: read-out: Activity
# SK-MEL-5 [3] = assay: Growth inhibition of human SK-MEL-5 cells assessed as cell growth at 100 nM relative to untreated control; type: functional; conditions: read-out: Activity
# 786-0 = assay: Growth inhibition of human 786-0 cells assessed as cell growth at 100 nM relative to untreated control; type: functional; conditions: read-out: Activity
# CAKI-1 = assay: Growth inhibition of human Caki1 cells assessed as cell growth at 100 nM relative to untreated control; type: functional; conditions: read-out: Activity; summary of the method: as §1
# NCI-H522 = assay: Growth inhibition of human NCI-H522 cells assessed as cell growth at 1 uM relative to untreated control; type: functional; conditions: read-out: Activity
# SW-620 [4] = assay: Growth inhibition of human SW620 cells assessed as cell growth at 1 uM relative to untreated control; type: functional; conditions: read-out: Activity
# SF-268 = assay: Growth inhibition of human SF268 cells assessed as cell growth at 1 uM relative to untreated control; type: functional; conditions: read-out: Activity
# SF-539 = assay: Growth inhibition of human SF539 cells assessed as cell growth at 1 uM relative to untreated control; type: functional; conditions: read-out: Activity
# SNB-19 = assay: Growth inhibition of human SNB19 cells assessed as cell growth at 1 uM relative to untreated control; type: functional; conditions: read-out: Activity
# SW-620 [5] = assay: Growth inhibition of human SW620 cells assessed as cell growth at 1 nM relative to untreated control; type: functional; conditions: read-out: Activity
# LOX IMVI [6] = assay: Growth inhibition of human LOXIMVI cells assessed as cell growth at 1 nM relative to untreated control; type: functional; conditions: read-out: Activity
# SNB-75 = assay: Growth inhibition of human SNB75 cells assessed as cell growth at 1 uM relative to untreated control; type: functional; conditions: read-out: Activity
# SK-MEL-5 [7] = assay: Growth inhibition of human SK-MEL-5 cells assessed as cell growth at 1 uM relative to untreated control; type: functional; conditions: read-out: Activity
# IGROV-1 = assay: Growth inhibition of human IGROV1 cells assessed as cell growth at 1 uM relative to untreated control; type: functional; conditions: read-out: Activity
# OVCAR-5 = assay: Growth inhibition of human OVCAR5 cells assessed as cell growth at 1 uM relative to untreated control; type: functional; conditions: read-out: Activity
# OVCAR-3 = assay: Growth inhibition of human OVCAR-3 cells assessed as cell growth at 1 nM relative to untreated control; type: functional; conditions: read-out: Activity
# CCRF-CEM = assay: Growth inhibition of human CCRF-CEM cells assessed as cell growth at 10 nM relative to untreated control; type: functional; conditions: read-out: Activity
# A549 = assay: Growth inhibition of human A549 cells assessed as cell growth at 10 nM relative to untreated control; type: functional; conditions: read-out: Activity
# NCI-H322M = assay: Growth inhibition of human NCI-H322M cells assessed as cell growth at 10 nM relative to untreated control; type: functional; conditions: read-out: Activity
# A498 = assay: Growth inhibition of human A498 cells assessed as cell growth at 1 uM relative to untreated control; type: functional; conditions: read-out: Activity
# UO-31 [8] = assay: Growth inhibition of human UO31 cells assessed as cell growth at 1 uM relative to untreated control; type: functional; conditions: read-out: Activity
# PC-3 [9] = assay: Growth inhibition of human PC3 cells assessed as cell growth at 1 uM relative to untreated control; type: functional; conditions: read-out: Activity
# NCI-H23 = assay: Growth inhibition of human NCI-H23 cells assessed as cell growth at 10 uM relative to untreated control; type: functional; conditions: read-out: Activity
# SK-MEL-28 = assay: Growth inhibition of human SK-MEL-28 cells assessed as cell growth at 10 uM relative to untreated control; type: functional; conditions: read-out: Activity
# OVCAR-8 [10] = assay: Growth inhibition of human OVCAR8 cells assessed as cell growth at 10 uM relative to untreated control; type: functional; conditions: read-out: Activity
# K562 = assay: Growth inhibition of human K562 cells; type: functional
# EKVX = assay: Growth inhibition of human EKVX cells; type: functional; summary of the method: as §1
# COLO 205 = assay: Growth inhibition of human COLO205 cells; type: functional
# SK-MEL-2 = assay: Growth inhibition of human SK-MEL-2 cells; type: functional
# PC-3 [11] = assay: Cytostatic against human PC3 cells up to 30 uM after 24 hrs by trypan blue exclusion method; type: functional, cell-based
# Summary of the method: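 PC-3 cells were seeded in triplicate at 1.5 × 10⁴ cells/well and grown in phenol red-free IMEM with 10% FBS at 37 °C, 5% CO₂. After 24 h they were treated with DMSO or 1, 5, 15, 30 or 60 μM compound for 24 h. Cells were then trypsinized, and live and dead cells were counted by 0.4% trypan blue exclusion on a hemocytometer. Values are mean ± SEM of three independent observations.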
# PC-3 [12] = assay: […] in RASSF1A gene expression in human PC3 cells at 5 uM after 3 days hrs by RT-PCR; type: functional, cell-based
# [13] = target: DNA (cytosine-5)-methyltransferase 3A (Homo sapiens) (UniProt Q9Y6K1); assay: Binding affinity to DNMT3a in human PC3 cells cytoplasm at 5 uM after 6 hrs by antibody staining; type: cell-based; conditions: PC-3
# Summary of the method: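 PC-3 cells were plated overnight on fibronectin/[…]-coated slides and treated with 5 μM compound or DMSO for 1-6 h. Cells were PBS-washed, fixed in 4% formaldehyde, and stained with propidium iodide (nuclei) and anti-DNMT3a or anti-DNMT3b antibody. The compound was excited at 725 nm by multiphoton laser and imaged through a 500-550 nm filter by confocal microscopy.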
# UO-31 [14] = assay: Growth inhibition of human UO31 cells; type: functional
# MDA-MB-435 = assay: Growth inhibition of human MDA-MB-435 cells assessed as cell growth at 10 nM relative to untreated control; type: functional; conditions: read-out: Activity
# OVCAR-8 [15] = assay: Growth inhibition of human OVCAR8 cells assessed as cell growth at 10 nM relative to untreated control; type: functional; conditions: read-out: Activity
# UO-31 [16] = assay: Growth inhibition of human UO31 cells assessed as cell growth at 10 nM relative to untreated control; type: functional; conditions: read-out: Activity
# [17] = read-out: LC50 (the source's name)
# Sequence of DNA (cytosine-5)-methyltransferase 3A (Homo sapiens) (Q9Y6K1 whole entry, looked up): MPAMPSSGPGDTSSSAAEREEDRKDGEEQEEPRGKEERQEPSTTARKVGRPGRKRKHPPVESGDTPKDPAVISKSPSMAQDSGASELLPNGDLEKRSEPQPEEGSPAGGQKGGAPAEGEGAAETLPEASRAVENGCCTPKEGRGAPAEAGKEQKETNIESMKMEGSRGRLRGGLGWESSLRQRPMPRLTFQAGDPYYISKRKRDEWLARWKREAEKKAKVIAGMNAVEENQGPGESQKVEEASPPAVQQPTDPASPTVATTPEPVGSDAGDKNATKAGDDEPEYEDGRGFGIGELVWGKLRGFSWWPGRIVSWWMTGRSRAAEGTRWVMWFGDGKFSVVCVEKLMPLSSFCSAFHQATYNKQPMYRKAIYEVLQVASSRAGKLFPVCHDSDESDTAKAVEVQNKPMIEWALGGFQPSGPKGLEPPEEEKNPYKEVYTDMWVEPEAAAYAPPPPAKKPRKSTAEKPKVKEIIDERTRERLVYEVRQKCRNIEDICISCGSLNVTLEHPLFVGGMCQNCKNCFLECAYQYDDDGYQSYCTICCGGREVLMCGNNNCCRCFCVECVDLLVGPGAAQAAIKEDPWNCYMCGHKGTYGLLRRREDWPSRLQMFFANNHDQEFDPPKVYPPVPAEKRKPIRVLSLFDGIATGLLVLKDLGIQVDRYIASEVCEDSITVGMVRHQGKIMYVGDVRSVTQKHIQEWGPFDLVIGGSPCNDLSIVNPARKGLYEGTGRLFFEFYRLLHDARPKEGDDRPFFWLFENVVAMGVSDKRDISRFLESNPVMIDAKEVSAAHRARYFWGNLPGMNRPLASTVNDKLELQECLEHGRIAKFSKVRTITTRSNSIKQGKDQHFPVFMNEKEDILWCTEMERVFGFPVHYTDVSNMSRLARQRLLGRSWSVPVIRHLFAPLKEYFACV
structure (smiles),measurement,setting,value
COc1ccc2c(c1)[nH]c1c(C)c(OS(=O)(=O)c3cccc4c(N(C)C)cccc34)ccc12,growth at 0.01 µM,MDA-MB-231,86%
same,growth at 0.1 µM,HL-60(TB),69%
same,growth at 0.1 µM,[1],90%
same,growth at 0.1 µM,HOP-92,91%
same,growth at 0.1 µM,NCI-H226,85%
same,growth at 0.1 µM,U-251,92%
same,growth at 0.1 µM,LOX IMVI [2],91%
same,growth at 0.1 µM,SK-MEL-5 [3],91%
same,growth at 0.1 µM,786-0,105%
same,growth at 0.1 µM,CAKI-1,81%
same,growth at 1 µM,NCI-H522,50%
same,growth at 1 µM,SW-620 [4],24%
same,growth at 1 µM,SF-268,44%
same,growth at 1 µM,SF-539,-30%
same,growth at 1 µM,SNB-19,45%
same,growth at 0.001 µM,SW-620 [5],103%
same,growth at 0.001 µM,LOX IMVI [6],95%
same,growth at 1 µM,SNB-75,24%
same,growth at 1 µM,SK-MEL-5 [7],-3%
same,growth at 1 µM,IGROV-1,59%
same,growth at 1 µM,OVCAR-5,101%
same,growth at 0.001 µM,OVCAR-3,100%
same,growth at 0.01 µM,CCRF-CEM,92%
same,growth at 0.01 µM,A549,97%
same,growth at 0.01 µM,NCI-H322M,94%
same,growth at 1 µM,A498,15%
same,growth at 1 µM,UO-31 [8],54%
same,growth at 1 µM,PC-3 [9],18%
same,growth at 10 µM,NCI-H23,8%
same,growth at 10 µM,SK-MEL-28,19%
same,growth at 10 µM,OVCAR-8 [10],24%
same,GI50,K562,3.01 µM
same,TGI,K562,> 100 µM
same,CC50,K562; [17],> 100 µM
same,GI50,EKVX,5.44 µM
same,TGI,EKVX,> 100 µM
same,CC50,EKVX; [17],> 100 µM
same,GI50,COLO 205,4.24 µM
same,TGI,COLO 205,> 100 µM
same,CC50,COLO 205; [17],> 100 µM
same,GI50,SK-MEL-2,10 µM
same,TGI,SK-MEL-2,> 100 µM
same,CC50,SK-MEL-2; [17],> 100 µM
same,Activity,PC-3 [11],Active
same,Activity,PC-3 [12],Active
same,Activity,[13],inactive
same,GI50,UO-31 [14],13.6 µM
same,TGI,UO-31 [14],> 100 µM
same,CC50,UO-31 [14]; [17],> 100 µM
same,growth at 0.01 µM,MDA-MB-435,95%
same,growth at 0.01 µM,OVCAR-8 [15],103%
same,growth at 0.01 µM,UO-31 [16],92%
